# This is a sample that favours compounds with a hit; in the whole collection about 1.9% have one here.
# M5 antag – human M5 muscarinic receptor antagonists, primary screen, CHO cells, Fluo-8 calcium fluorescence. CHO-hM5 cells, ACh EC80. AID 624040, 2012. 0.59% of 360,000 active. inhibition, % at 3 µM. Muscarinic acetylcholine receptor M5 (Homo sapiens), P08912;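 active = inhibition above a per-plate cutoff, the mean of that plate's test compounds plus 3 SD, cut at about 27% in these data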;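 note: 0% = acetylcholine EC80 with DMSO and 100% = DMSO without agonist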
# CHRM5 PAM – human M5 muscarinic receptor positive allosteric modulators, primary screen, CHO-K1 cells, Fluo-8 calcium fluorescence | Muscarinic acetylcholine receptor M5 (Homo sapiens), P08912 | CHO-K1 hM5, ACh EC20 PAM; 0% = ACh EC20, 100% = ACh EC100 | activation, % at 3 µM | 0.3% of 360,000 active | AID 624038, 2012;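 active = activation above the run cutoff, the mean activation of all test compounds plus 3 SD, cut at about 18% in these data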
#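 system = human M5 receptor in CHO-K1 cells | compound = one concentration, 3 µM final (nominal) | schedule = Post-acetylcholine fluorescence recording 140 s | signal = Fluo-8 calcium dye fluorescence, kinetic read | benchmarks = low control EC20 acetylcholine (0%), high control EC100 acetylcholine (100%) | repeats = singlicate, one well per test compound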
# CHRM4 antagonist – human M4 muscarinic receptor antagonists, primary screen, CHO cells, Fluo-8 calcium fluorescence; Muscarinic acetylcholine receptor M4 (Homo sapiens), P08173; CHO-hM4 cells, ACh EC80; inhibition, % at 3 µM; 0.73% of 360,000 active; AID 624125, 2012;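 active = inhibition above its plate's cutoff, the mean inhibition of sample wells plus 3 SD, cut at about 27% in these data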;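 note: 0% = acetylcholine EC80 with DMSO and 100% = DMSO without agonist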
# Target sequence (P08173 whole entry, looked up): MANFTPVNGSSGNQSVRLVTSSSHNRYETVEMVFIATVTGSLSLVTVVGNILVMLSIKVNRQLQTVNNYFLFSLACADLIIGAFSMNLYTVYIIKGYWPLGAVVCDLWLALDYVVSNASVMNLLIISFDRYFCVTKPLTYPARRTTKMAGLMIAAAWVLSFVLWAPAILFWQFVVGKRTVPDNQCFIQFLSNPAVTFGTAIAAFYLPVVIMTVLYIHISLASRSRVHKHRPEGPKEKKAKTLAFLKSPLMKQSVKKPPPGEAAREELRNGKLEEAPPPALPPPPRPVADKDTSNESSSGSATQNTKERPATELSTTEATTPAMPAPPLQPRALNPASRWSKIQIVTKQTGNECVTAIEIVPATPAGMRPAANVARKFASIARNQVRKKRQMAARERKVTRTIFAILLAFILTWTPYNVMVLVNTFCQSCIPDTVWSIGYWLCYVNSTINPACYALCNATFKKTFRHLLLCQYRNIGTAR
# CHRM4 agonist – human M4 muscarinic receptor agonists, primary screen, CHO-K1 cells, Fluo-8 calcium fluorescence; AID 624127, 2012; CHO-K1 hM4/Gqi5; vehicle 0%, full acetylcholine response 100%; activation, % at 3 µM; Muscarinic acetylcholine receptor M4 (Homo sapiens), P08173; 0.14% of 360,000 active;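 active = activation above the run mean over all test wells plus 3 SD, cut at about 32% in these data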;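 note: peak over basal fluorescence ratio per well then scaled between controls; 0% = DMSO wells and 100% = acetylcholine at EC100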
# CHRM4 PAM – human M4 muscarinic receptor positive allosteric modulators, primary screen, CHO-K1 cells, Fluo-8 calcium fluorescence | CHO-K1 hM4/Gqi5, ACh EC20; 0% = ACh EC20, 100% = maximal ACh | activation, % at 3 µM | 0.4% of 360,000 active;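 active = activation above its plate's cutoff, the mean activation of sample wells plus 3 SD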
# CHRM5 agonist – human M5 muscarinic receptor agonists, primary screen, CHO-K1 cells, Fluo-8 calcium fluorescence | CHO-K1 hM5 cells; 0% DMSO wells, 100% maximal acetylcholine response | 0.19% of 360,000 active | activation, % at 3 µM | Muscarinic acetylcholine receptor M5 (Homo sapiens), P08912;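 active = activation above the run's mean over test compounds plus 3 SD, cut at about 23% in these data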;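 note: signal is peak over basal fluorescence ratio across the kinetic read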
# * hit, by the source's call.
SMILES,M5 antag,CHRM5 PAM,CHRM4 antagonist,CHRM4 agonist,CHRM4 PAM,CHRM5 agonist
CCCCSc1ncc(C(=O)OCC)c(N)n1,-3,0,1,-1,-5,-6
O=C(Nc1ccc(F)cc1)Nc1nnc([C@@H]2C[C@H](O)[C@@H](CO)O2)s1,4,-1,-9,0,8,0
COc1ccc(NS(=O)(=O)c2ccc(NC(=S)NCC3CCCO3)cc2)cc1 (stereo unspecified),27*,-9,7,12,-8,3
Cn1cc([C@]2(O)C(=O)Nc3ccccc32)c2ccccc21,-4,-1,5,3,4,1
CC1Cc2ccccc2N1C(=O)COC(=O)c1ccc(N(C)C)cc1 (stereo unspecified),3,-3,6,0,-2,-1
OC[C@@H]1CN(Cc2ccccc2)C[C@H](n2cnc3c(NCc4ccco4)ncnc32)O1,-1,0,-3,3,-1,2
Cc1cccc(C)c1NC(=O)COC(=O)c1cccc2c1C(=O)c1ccccc1C2=O,1,-9,5,3,-6,1
CN(C)[C@@H]1CCC[C@H]1OC(=O)C(c1ccccc1)c1ccccc1,53*,-19,20,0,-14,-8
CCC(=O)N1CCc2cc(S(=O)(=O)CCC(=O)Nc3nc(C)cs3)ccc21,-3,28*,-10,1,6,-1
O=c1c2cccnc2n(-c2ccccc2)n1Cc1ccc(Cl)cc1,3,-3,-2,0,22*,-2
NC(=O)CC(NC(=O)Cc1ccc(Cl)cc1)c1ccc(NC2CCCCCCC2)c([N+](=O)[O-])c1 (stereo unspecified),10,0,-6,2,4,-1
O=C(/C=C/c1ccc(F)cc1)NC(=S)N1CCN(c2ccccn2)CC1,-11,19*,-16,1,3,1
CSC1=NSC2=NC(=O)/C(=C\c3coc4ccccc4c3=O)C(=N)N12,26,-13,27*,25,-17,27*
O=C(NCCCn1ccnc1)C(=O)NCC(c1ccco1)N1CCN(c2ccccc2)CC1 (stereo unspecified),4,0,33*,2,-6,-1
Oc1ccccc1/C=N/Nc1nc2ccccc2o1,-5,-4,-17,2,-5,-4
CC(=O)Nc1ccc(C=NN=C2c3ccccc3-c3ccccc32)cc1,-9,11,4,2,18*,3
Cc1cc(NC(=O)CCCN2C(=O)c3cccc4cccc(c34)C2=O)no1,4,15,-28,-1,19*,-2
c1ccc(C(c2ccccc2)c2noc(CN3CCN(CC4CC4)CC3)n2)cc1,24,-33,31*,1,-24,-18
CN(C)CCCN(C(=O)c1cccs1)c1nc(-c2ccccc2)cs1,21,-18,28*,5,-24,-5
CSc1cccc(NC(N)=O)c1,-4,8,-5,0,0,4
CC(C)[C@@H]1CC[C@@H](C)C[C@H]1OC(=O)C[n+]1cc(-c2ccc(Cl)cc2)n2c1CCCCC2,77*,-32,42*,1,-51,-19
COc1cccc(C2=NCCc3cc4c(cc32)OCO4)c1OC,4,-4,10,3,-4,1
CCN1C(=O)[C@H]2[C@@H](c3ccc(-c4ccccc4)cc3)N3CCCC[C@@]3(C(=O)OC)[C@H]2C1=O,3,6,-6,14,24*,5
COc1ccc([C@@H]2[C@@H]3C(=O)N(C(C)(C)C)C(=O)[C@@H]3[C@]3(C)C(=O)N(c4ccc(C(F)(F)F)cc4)C(=O)N23)cc1,6,-6,-4,2,4,4
COc1ccc(CCN2C(=O)CC(Sc3ncccc3C(=O)O)C2=O)cc1OC (stereo unspecified),-8,26*,-14,0,32*,-2
SMILES,M5 antag,CHRM5 PAM,CHRM4 antagonist,CHRM4 agonist,CHRM4 PAM,CHRM5 agonist
CC(O)c1nc2ccccc2n1C/C=C/c1ccccc1 (stereo unspecified),-5,1,10,1,1,0
O=S(=O)(Nc1nc2ccccc2[nH]1)c1ccc2ccccc2c1,39*,-16,70*,2,-33,-7
CCN1C[C@@H]2[C@@H]3C(=O)N(C)C(=O)[C@@H]3[C@](Cc3ccccc3)(C(=O)OC)N2C1=NC1CCCCC1,3,0,-3,0,-3,-1
Cc1nc(-c2cc(-c3nc(-c4ccc(C(C)(C)C)cc4)no3)no2)cs1,15,-12,28*,7,-21,2
Cc1ccccc1C(=O)NCC(=O)OCCCOC(=O)CNC(=O)c1ccccc1C,-2,5,-17,3,20,-5
CCCCNc1c(-c2ccc(OC)c(SC(C)CC)c2)nc2ccc(Cl)cn12 (stereo unspecified),9,-8,5,5,-4,-5
Cc1cc(S(=O)(=O)Nc2ncnc3sccc23)ccc1F,2,2,-6,1,2,2
FC(F)Sc1ccc(NC(=S)NCC2CCCCC2)cc1,40*,-17,12,7,-24,1
CCOc1ccc(S(=O)(=O)N2CCC(C(=O)N3CCCCCC3)CC2)cc1C,-15,50*,-8,4,3,15
CN(C)CCOc1ccc(-c2c(-c3ccsc3)sc3ccccc23)cc1,11,-3,20,3,4,-2
CCOc1cc(/C=N\NC(=O)CC(=O)NCCc2ccccc2)ccc1O,29*,-19,7,17,-7,-1
O=C(N/N=C/c1ccco1)c1cc([N+](=O)[O-])cc([N+](=O)[O-])c1,3,6,-1,1,12,-2
CCOC(=O)c1sc(=S)n(-c2ccccc2)c1SC,2,-11,14,-2,-18,-7
COc1ccccc1N1CCN(C(=O)c2oc3c(c2C)C(=O)CC(C)(C)C3)CC1,29*,-14,2,24,-8,-1
